Results taken from publication PMC3449281 (Chemistry & biology, 2012).
Entries after “also recorded” stand apart in the source; their conditions may differ.

Assays:
[1] = target: purified firefly luciferase (FLuc) (Photinus pyralis, UniProt P08659); assay: Mode of inhibition; format: biochemical; conditions: IC50 shift with 1 mM D-LH2, 1 mM ATP or high CoASH
Outline: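 Purified P. pyralis FLuc was run in the standard luciferase assay (10 μM ATP and D-LH2, the KM levels). Test compounds were given as 12-point titrations, 57.5 μM to 0.3 nM final. One substrate was kept at KM and the other saturating (1 mM ATP or 1 mM D-luciferin), or 500 μM CoASH was added. Fold shift = IC50 at high substrate / IC50 at KM. There were three separate tests, each in duplicate.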

purified RLuc = target: T1, purified RLuc (Renilla reniformis, UniProt P27652); conditions: highest concentration tested = 57.5 μM
T1 sequence (P27652 1-311): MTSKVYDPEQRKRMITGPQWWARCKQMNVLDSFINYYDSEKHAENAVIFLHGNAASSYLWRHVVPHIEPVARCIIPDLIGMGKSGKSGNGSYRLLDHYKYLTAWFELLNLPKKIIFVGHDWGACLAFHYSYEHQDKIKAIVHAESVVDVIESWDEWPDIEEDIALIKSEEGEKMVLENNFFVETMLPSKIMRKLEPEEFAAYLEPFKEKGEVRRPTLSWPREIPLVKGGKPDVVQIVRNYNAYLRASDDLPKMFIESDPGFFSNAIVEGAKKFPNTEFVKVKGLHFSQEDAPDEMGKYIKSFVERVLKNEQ

miR-21 FLuc assay = assay: miR-21 FLuc cell-based reporter gene assay; conditions: 48-hour incubation with compound
Outline: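 The cell-based reporter expresses wild-type FLuc and was optimized to detect increases in FLuc signal. Cells were exposed to test compound for 48 h. Unlike the read-through assay, there was no wash step before the detection reagent was added. Concentration–response curves were recorded.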

purified firefly luciferase (FLuc), sequence (P08659 whole entry): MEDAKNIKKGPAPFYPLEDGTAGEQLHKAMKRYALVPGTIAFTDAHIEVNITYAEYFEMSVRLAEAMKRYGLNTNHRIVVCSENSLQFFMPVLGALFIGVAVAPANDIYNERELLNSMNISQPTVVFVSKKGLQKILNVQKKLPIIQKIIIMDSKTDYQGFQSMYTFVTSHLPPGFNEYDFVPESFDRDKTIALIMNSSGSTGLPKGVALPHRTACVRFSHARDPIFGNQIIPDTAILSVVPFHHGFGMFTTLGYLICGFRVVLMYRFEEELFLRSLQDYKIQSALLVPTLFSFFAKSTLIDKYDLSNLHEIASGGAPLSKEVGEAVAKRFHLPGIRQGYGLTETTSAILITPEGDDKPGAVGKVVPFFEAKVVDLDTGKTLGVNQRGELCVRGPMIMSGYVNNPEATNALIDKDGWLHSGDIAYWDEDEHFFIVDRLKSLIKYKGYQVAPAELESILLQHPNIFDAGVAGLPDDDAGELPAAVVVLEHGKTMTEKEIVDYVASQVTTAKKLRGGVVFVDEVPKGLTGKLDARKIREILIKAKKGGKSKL

| Compound | Mode of inhibition (substrate competition) [1] | Activity in RLuc assay (purified RLuc) | also measured |
| --- | --- | --- | --- |
| COc1ccc(-c2nc3ccccc3s2)cc1O [CID: 976322] | ATP was found to enhance inhibitor binding |  |  |
| O=C(Nc1ccccc1C(=O)O)c1cc(S(=O)(=O)Nc2cccc(F)c2)ccc1Cl [compound 1105141] |  | RLuc-active |  |
| O=C(Nc1ccccc1C(=O)O)c1cccc(S(=O)(=O)Nc2ccc(Br)cc2)c1 [compound 1087370] |  | RLuc-active |  |
| CC(=NNC(=O)c1ccccc1NC(=O)c1ccc(Cl)cc1)c1ccncc1 [CID: 16193026] | only ATP |  |  |
| CC(C)(C)C(=O)Nc1ccc(-c2nc3ccccc3s2)cc1 [CID: 16015828] |  |  | Effect on FLuc signal in cell-based miR-21 assay (miR-21 FLuc assay): strong activation |
| Cn1c(NN=Cc2cc3ccccc3nc2Cl)nc2ccccc21 [CID:4216593] | competitive with both D-LH2 and ATP; also recorded: significantly reduced by either ATP or D-LH2 |  |  |
